Test results reported in ChEMBL document CHEMBL4385623, “Advances in the structural studies of antibiotic potentiators against Escherichia coli” (2019).
In brackets after ≈: the same amount, converted by molar mass. Activity calls are given as the source filed them. The rule behind the calls is not given here. Peptide text beside a SMILES is read from it. * marks the point of attachment. βNA = c1ccc2cc(N*)ccc2c1

Tests used:
Escherichia coli [1] = assay: Induction of inner membrane permeabilization in Escherichia coli ATCC 25922 assessed as increase in propidium iodide uptake at 3.13 to 25 ug/ml by PI staining based flow cytometric analysis; type: functional, organism-based
How it was run: (§1)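 Flow cytometry. Log-phase cells grown in CAMH and diluted in PBS to 4 × 10^6 CFU/ml. Compound added at 1/32–¼ MIC (DMSO vehicle controls), in triplicate. Propidium iodide added at 50 μM final; 1 h in the dark at room temperature. Excitation 488 nm, emission 620/30 nm, 30,000 cells per sample. Result is percent PI-positive cells.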

Escherichia coli [2] = assay: Induction of outer membrane permeabilization in Escherichia coli ATCC 25922 assessed as increase in NPN uptake at 3.13 to 25 ug/ml incubated for 10 mins by fluorescence assay; type: functional, organism-based
How it was run: (§2)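 Log-phase cells grown in CAMH, washed, and resuspended in PBS to OD600 1.0. NPN added at 10 μM final for 10 min at room temperature. Compound (1/32–¼ MIC, DMSO vehicle) added, four replicates, then 10 min in the dark at room temperature. Fluorescence read at ex 350/em 420 nm. The 10-min average, minus vehicle wells, is the corrected value.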

[3] = tested on: Escherichia coli ATCC 25922; assay: Inhibition of AcrAB-TolC efflux pump in Escherichia coli ATCC 25922 assessed as inhibition of Hoechst 33342 efflux at 3.13 to 25 ug/ml pre-incubated for 5 mins followed by glucose addition by Hoechst 33342 staining based fluorescence assay
How it was run: (§3)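 Overnight cells washed and resuspended in PBS + 1 mM MgCl2 to OD600 1.0. Energy depleted with 3.13 μM CCCP for 20 min at 37 °C. Loaded with 10 μM Hoechst 33342 for 20 min, then mixed with compound (1/32–¼ MIC, DMSO vehicle) and preincubated 5 min at 37 °C. Efflux started with 50 mM glucose. Fluorescence (ex 355/em 460 nm) read each minute for 40 min at 37 °C.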

Escherichia coli [4] = assay: Potency index, ratio of potentiation of clarithromycin-induced antibacterial activity of PAbetaN to potentiation of clarithromycin-induced antibacterial activity of test compound against Escherichia coli ATCC 25922 assessed as fold reduction in clarithromycin MIC at 12.5 uM incubated for 24 hrs by spectrophotometric based assay; type: functional
Escherichia coli [5] = assay: Potentiation of clarithromycin-induced antibacterial activity against Escherichia coli ATCC 25922 assessed as fold reduction in clarithromycin MIC at 12.5 ug/ml incubated for 24 hrs by spectrophotometric based assay
Escherichia coli [6] = assay: Increase in membrane potential in Escherichia coli ATCC 25922 at 25 ug/ml incubated fro 30 mins by DiOC2 probe based flow cytometric analysis; type: functional, organism-based
How it was run: (§4)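 Log-phase cells grown in CAMH, diluted in PBS to 2 × 10^6 CFU/ml, and treated with compound at ¼ MIC. Controls were DMSO vehicle and 2 μg/ml CCCP, with 0.2% DMSO in all tubes, in triplicate. DiOC2 added at 30 μM; 30 min in the dark at room temperature. Flow cytometry at 488 nm excitation, 10,000 cells. Red (620/30) to green (525/20) fluorescence ratio reported.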

Escherichia coli [7] = assay: Disruption of membrane potential in Escherichia coli ATCC 25922 at 25 ug/ml incubated fro 30 mins by DiOC2 probe based flow cytometric analysis; type: functional, organism-based; how it was run: as §4
Escherichia coli [8] = assay: Induction of outer membrane permeabilization in Escherichia coli ATCC 25922 assessed as increase in propidium iodide uptake at 3.13 to 25 ug/ml by PI staining based flow cytometric analysis; type: functional, organism-based; how it was run: as §1
Escherichia coli [9] = assay: Antibacterial activity against Escherichia coli ATCC 25922 incubated for 24 hrs by spectrophotometric based assay; type: functional; conditions: ATCC 25922, 24 h
How it was run: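 Intrinsic MIC by broth microdilution. Log-phase cells at 5 × 10^5 CFU/ml in cation-adjusted Mueller-Hinton broth with two-fold serial dilutions of test compound. Aerobic incubation 24 h at 37 °C, then OD600 read. MIC is the lowest concentration giving ≥90% growth inhibition versus drug-free controls.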

Escherichia coli [10] = assay: Induction of inner membrane permeabilization in Escherichia coli ATCC 25922 assessed as increase in propidium iodide uptake at 1.56 to 12.5 ug/ml by PI staining based flow cytometric analysis; type: functional, organism-based; how it was run: as §1
Escherichia coli [11] = assay: Induction of outer membrane permeabilization in Escherichia coli ATCC 25922 assessed as increase in NPN uptake at 1.56 to 12.5 ug/ml incubated for 10 mins by fluorescence assay; type: functional, organism-based; how it was run: as §2
Escherichia coli [12] = assay: Disruption of membrane potential in Escherichia coli ATCC 25922 at 12.5 ug/ml incubated fro 30 mins by DiOC2 probe based flow cytometric analysis; type: functional, organism-based; how it was run: as §4
Escherichia coli [13] = assay: Induction of outer membrane permeabilization in Escherichia coli ATCC 25922 assessed as increase in propidium iodide uptake at 1.56 to 12.5 ug/ml by propidium iodide staining based flow cytometric analysis; type: functional, organism-based; how it was run: as §1
[14] = tested on: Escherichia coli ATCC 25922; assay: Inhibition of AcrAB-TolC efflux pump in Escherichia coli ATCC 25922 assessed as inhibition of Hoechst 33342 efflux at 1.56 to 12.5 ug/ml pre-incubated for 5 mins followed by glucose addition by Hoechst 33342 staining based fluorescence assay; how it was run: as §3

Compound | fold change (FC) (Escherichia coli [5]) | MIC (Escherichia coli [9]) [µg/mL] | other results
NCCC[C@H](N)CNCC(CCc1ccccc1)CCc1ccccc1 | 128 | 100 (≈ 283 µM) | Activity (Escherichia coli [1]): Active; Activity (Escherichia coli [2]): Dose-dependent effect; inhibition [3]: Dose-dependent effect; Ratio (Escherichia coli [4]): 32; Activity (Escherichia coli [6]): Active; Activity (Escherichia coli [7]): inactive; Activity (Escherichia coli [8]): Active
CN(C[C@@H](N)CCCN)C(=O)C(CCc1ccccc1)CCc1ccccc1 | 1 | > 200 | 
NC[C@@H](N)CCCNC(=O)C(CCc1ccccc1)CCc1ccccc1 | 32 | 100 (≈ 272 µM) | 
NCCC[C@H](N)CNC(=O)CC(Cc1ccccc1)Cc1ccccc1 | 16 | 200 (≈ 566 µM) | 
CN(C)CCC[C@H](N)CNC(=O)C(CCc1ccccc1)CCc1ccccc1 | 2 | 200 (≈ 506 µM) | 
NCCC[C@H](N)CNC(=O)CCc1ccccc1 | 1 | > 200 | 
NCCC[C@H](N)C(=O)NC(CCc1ccccc1)CCc1ccccc1 | 4 | > 100 | 
NCC[C@H](N)CNC(=O)C(CCc1ccccc1)CCc1ccccc1 | 2 | 100 (≈ 283 µM) | 
N=C(N)NCCC[C@H](NC(=O)[C@@H](N)Cc1ccccc1)C(=O)Nc1ccc2ccccc2c1 [PABETAN] (H-Phe-Arg-βNA) | 4 | > 200 | 
NCCC[C@H](N)CNC(=O)CCCc1ccccc1 | 1 | > 200 | 
NCCC[C@H](N)CNC(=O)C(CCc1ccccc1)CCc1ccccc1 | 16 | 50 (≈ 136 µM) | 
NCCC[C@H](N)CNC(=O)C(Cc1ccccc1)Cc1ccccc1 | 1 | > 200 | 
N=C(N)NCCC[C@H](N)CNC(=O)C(CCc1ccccc1)CCc1ccccc1 | 4 | > 200 | 
CN[C@@H](CCCN)CNC(=O)C(CCc1ccccc1)CCc1ccccc1 | 1 | > 200 | 
NCC[C@H](N)CCNC(=O)C(CCc1ccccc1)CCc1ccccc1 | 16 | 200 (≈ 544 µM) | 
NCCC[C@@H](N)CNC(=O)C(CCc1ccccc1)CCc1ccccc1 | 16 | 50 (≈ 136 µM) | 
NC[C@H](N)CNC(=O)C(CCc1ccccc1)CCc1ccccc1 | 16 | 200 (≈ 589 µM) | 
NNCCC[C@H](N)CNC(=O)C(CCc1ccccc1)CCc1ccccc1 | 1 | 200 (≈ 523 µM) | 
NC[C@@H](N)CCCNCC(CCc1ccccc1)CCc1ccccc1 | 32 | 100 (≈ 283 µM) | 
NCCC[C@H](N)CNC(=O)CC(CCc1ccccc1)CCc1ccccc1 | 512 | 50 (≈ 131 µM) | Ratio (Escherichia coli [4]): 128; Activity (Escherichia coli [10]): Active; Activity (Escherichia coli [11]): Dose-dependent effect; Activity (Escherichia coli [12]): inactive; Activity (Escherichia coli [13]): Active; inhibition [14]: Dose-dependent effect
CN(C)[C@@H](CCCN)CNC(=O)C(CCc1ccccc1)CCc1ccccc1 | 2 | 100 (≈ 253 µM) | 
NCCC[C@H](N)CNC(=O)CC(c1ccccc1)c1ccccc1 | 1 | > 200 | 
NCC[C@H](N)CCNCC(CCc1ccccc1)CCc1ccccc1 | 64 | 50 (≈ 141 µM) | 
CNCCC[C@H](N)CNC(=O)C(CCc1ccccc1)CCc1ccccc1 | 2 | 50 (≈ 131 µM) | 
NCCC[C@H](N)CNC(=O)C(c1ccccc1)c1ccccc1 | 2 | > 200 | 
